The source made the active and inactive calls. The calls are words filed in the database; no cut-off is given here.
What was measured:
[1] = molecular target: Plasmepsin V (Plasmodium falciparum (isolate 3D7)) (UniProt Q8I6Z5); test: Inhibition of Plasmodium falciparum […] plasmepsin-5 using DABCYL-GNKRTLAQKQG-EDANS as substrate measured every 15 mins of 75 mins by fluorescence assay
[2] = Selectivity ratio of IC50 for human BACE1 to IC50 for Plasmodium falciparum plasmepsin-2
Plasmodium falciparum [3] = test: Antimalarial activity against chloroquine-sensitive Plasmodium falciparum 3D7 infected in […] after 72 hrs by SYBR Green I-based fluorescence method; type: functional, organism-based; conditions: for IC50: 3D7, 72 h
[4] = Selectivity ratio of IC50 for human cathepsin E to IC50 for Plasmodium falciparum plasmepsin-2
[5] = Selectivity ratio of IC50 for human cathepsin D to IC50 for Plasmodium falciparum plasmepsin-2
Plasmodium chabaudi [6] = test: Antimalarial activity against Plasmodium chabaudi ASS infected in NIH mouse assessed as inhibition of parasitemia at 4.5 mg/kg, po qd for 4 days; type: functional; conditions: 96 h
Outline: (§1)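 Mice infected with P. chabaudi were given oral doses once daily for four days, starting four hours after infection. Parasitemia was read on Day 4 postinoculation and expressed as percent inhibition of parasitemia.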

Cytochrome P450 2C9 = Cytochrome P450 2C9 (Homo sapiens, UniProt P11712); test: Inhibition of human recombinant CYP2C9 after 30 mins; type: ADME; conditions: recombinant enzyme, 0.5 h
Cytochrome P450 2C19 = Cytochrome P450 2C19 (Homo sapiens, UniProt P33261); test: Inhibition of human recombinant CYP2C19 after 30 mins; type: ADME; conditions: recombinant enzyme, 0.5 h
[7] = Plasma concentration in Plasmodium chabaudi ASS infected NIH mouse at 100 mg/kg, po qd measured 24 hrs after post last dose on day 3; type: ADME, organism-based; parameters: dose 100 mg/kg, route oral
Outline: (§2)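 P. chabaudi-infected mice were dosed orally once daily for four days, starting four hours post-infection. Plasma compound levels were measured at 1, 6 and 24 h after the last dose on Day 3.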

Plasmodium chabaudi [8] = test: Antimalarial activity against Plasmodium chabaudi ASS infected in NIH mouse assessed as inhibition of parasitemia at 100 mg/kg, po qd for 4 days; type: functional; conditions: 96 h; outline: as §1
HepG2 = test: Cytotoxicity against human HepG2 cells after 72 hrs; type: cell-based; conditions: hepg2, 72 h
Plasmodium falciparum [9] = test: Antimalarial activity against chloroquine and pyrimethamine-resistant Plasmodium falciparum Dd2 infected in […] after 48 hrs by SYBR Green I-based fluorescence method; type: functional
Plasmodium falciparum [10] = test: Antimalarial activity against chloroquine-sensitive Plasmodium falciparum 3D7 infected in […] after 48 hrs by SYBR Green I-based fluorescence method; type: functional, organism-based
Cytochrome P450 1A2 = molecular target: T1, Cytochrome P450 1A2 (Homo sapiens, UniProt P05177); test: Inhibition of human recombinant CYP1A2 after 30 mins; type: ADME; conditions: recombinant enzyme, 0.5 h
T1 sequence (P05177 whole entry): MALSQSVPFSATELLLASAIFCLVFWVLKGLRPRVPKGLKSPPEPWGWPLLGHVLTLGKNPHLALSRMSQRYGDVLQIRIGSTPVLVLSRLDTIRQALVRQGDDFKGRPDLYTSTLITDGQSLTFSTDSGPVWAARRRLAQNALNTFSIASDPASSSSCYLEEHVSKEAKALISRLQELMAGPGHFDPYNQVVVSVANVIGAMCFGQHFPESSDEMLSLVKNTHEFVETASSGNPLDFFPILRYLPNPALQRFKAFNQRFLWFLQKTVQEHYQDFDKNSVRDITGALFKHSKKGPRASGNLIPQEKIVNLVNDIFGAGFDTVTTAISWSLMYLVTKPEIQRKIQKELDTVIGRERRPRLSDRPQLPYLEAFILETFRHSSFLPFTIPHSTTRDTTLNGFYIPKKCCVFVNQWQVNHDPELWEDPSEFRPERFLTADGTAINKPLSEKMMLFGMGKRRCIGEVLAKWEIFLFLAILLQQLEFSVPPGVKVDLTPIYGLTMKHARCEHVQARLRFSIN

Cytochrome P450 3A4 = Cytochrome P450 3A4 (Homo sapiens, UniProt P08684); test: Inhibition of human recombinant CYP3A4 after 30 mins; type: ADME; conditions: recombinant enzyme, 0.5 h
[11] = Plasma concentration in Plasmodium chabaudi ASS infected NIH mouse at 100 mg/kg, po qd measured 1 hr after post last dose on day 3; type: ADME, organism-based; parameters: dose 100 mg/kg, route oral; outline: as §2
Cytochrome P450 2D6 = Cytochrome P450 2D6 (Homo sapiens, UniProt P10635); test: Inhibition of human recombinant CYP2D6 after 30 mins; type: ADME; conditions: recombinant enzyme, 0.5 h
[12] = Plasma concentration in Plasmodium chabaudi ASS infected NIH mouse at 100 mg/kg, po qd measured 6 hrs after post last dose on day 3; type: ADME, organism-based; parameters: dose 100 mg/kg, route oral; outline: as §2
[13] = molecular target: Plasmepsin II (Plasmodium falciparum) (UniProt P46925); test: Inhibition of Plasmodium falciparum plasmepsin-2 after 60 mins by fluorescence assay
Sequence of Plasmepsin II (Plasmodium falciparum) (P46925 125-453 limits assumed): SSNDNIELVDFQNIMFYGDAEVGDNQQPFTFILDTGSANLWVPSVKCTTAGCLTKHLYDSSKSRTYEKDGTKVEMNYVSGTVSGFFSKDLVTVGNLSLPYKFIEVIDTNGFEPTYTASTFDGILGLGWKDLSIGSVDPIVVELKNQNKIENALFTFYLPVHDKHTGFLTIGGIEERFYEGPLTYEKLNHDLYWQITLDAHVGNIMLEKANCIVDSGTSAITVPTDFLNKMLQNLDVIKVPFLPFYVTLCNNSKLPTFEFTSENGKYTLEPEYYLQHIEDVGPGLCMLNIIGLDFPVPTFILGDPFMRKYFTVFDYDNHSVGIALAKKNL

Sequence of Plasmepsin V (Plasmodium falciparum (isolate 3D7)) (Q8I6Z5 whole entry, looked up): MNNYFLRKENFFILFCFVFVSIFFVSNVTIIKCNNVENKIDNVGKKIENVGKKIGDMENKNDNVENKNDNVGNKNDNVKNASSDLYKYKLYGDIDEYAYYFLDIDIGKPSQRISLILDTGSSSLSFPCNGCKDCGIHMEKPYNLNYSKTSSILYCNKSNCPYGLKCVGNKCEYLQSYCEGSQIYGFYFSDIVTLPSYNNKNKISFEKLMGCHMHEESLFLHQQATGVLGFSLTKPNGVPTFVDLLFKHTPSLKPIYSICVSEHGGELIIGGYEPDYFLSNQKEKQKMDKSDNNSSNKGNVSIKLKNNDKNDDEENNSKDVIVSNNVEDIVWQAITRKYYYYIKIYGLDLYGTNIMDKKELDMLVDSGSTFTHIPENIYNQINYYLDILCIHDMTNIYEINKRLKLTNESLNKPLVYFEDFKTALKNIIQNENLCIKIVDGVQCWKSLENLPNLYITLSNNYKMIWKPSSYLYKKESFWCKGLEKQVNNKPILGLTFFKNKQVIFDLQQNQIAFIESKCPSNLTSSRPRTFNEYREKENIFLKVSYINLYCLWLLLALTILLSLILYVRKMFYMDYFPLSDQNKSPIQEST
Sequence of Cytochrome P450 2C19 (P33261 whole entry): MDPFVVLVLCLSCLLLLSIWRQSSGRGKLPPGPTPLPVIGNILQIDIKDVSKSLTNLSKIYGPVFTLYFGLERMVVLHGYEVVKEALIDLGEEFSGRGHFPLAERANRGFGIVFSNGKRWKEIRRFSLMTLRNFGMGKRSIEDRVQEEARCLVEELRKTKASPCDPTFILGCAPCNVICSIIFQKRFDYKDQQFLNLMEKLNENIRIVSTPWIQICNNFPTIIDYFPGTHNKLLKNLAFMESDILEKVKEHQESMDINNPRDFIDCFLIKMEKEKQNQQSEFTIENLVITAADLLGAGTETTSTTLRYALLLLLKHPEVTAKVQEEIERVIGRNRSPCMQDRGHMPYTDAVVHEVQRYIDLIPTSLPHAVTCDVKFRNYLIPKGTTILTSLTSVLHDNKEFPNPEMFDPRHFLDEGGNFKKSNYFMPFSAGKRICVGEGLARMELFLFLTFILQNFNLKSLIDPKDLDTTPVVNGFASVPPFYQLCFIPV
Sequence of Cytochrome P450 2D6 (P10635 whole entry): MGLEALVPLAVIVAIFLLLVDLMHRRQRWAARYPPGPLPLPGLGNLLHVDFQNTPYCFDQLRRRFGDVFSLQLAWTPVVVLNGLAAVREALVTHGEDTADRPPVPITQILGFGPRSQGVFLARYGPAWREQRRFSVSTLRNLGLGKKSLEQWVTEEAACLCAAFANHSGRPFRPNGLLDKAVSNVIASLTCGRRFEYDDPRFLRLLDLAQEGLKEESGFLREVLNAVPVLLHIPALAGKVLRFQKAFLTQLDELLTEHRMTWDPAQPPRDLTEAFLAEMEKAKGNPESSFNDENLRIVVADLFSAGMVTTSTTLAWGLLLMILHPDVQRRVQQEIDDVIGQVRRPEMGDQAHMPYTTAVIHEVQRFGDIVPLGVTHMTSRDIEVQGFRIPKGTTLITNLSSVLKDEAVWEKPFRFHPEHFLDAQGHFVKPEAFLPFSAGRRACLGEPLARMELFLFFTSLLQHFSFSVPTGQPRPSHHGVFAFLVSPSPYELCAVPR
Sequence of Cytochrome P450 2C9 (P11712 whole entry): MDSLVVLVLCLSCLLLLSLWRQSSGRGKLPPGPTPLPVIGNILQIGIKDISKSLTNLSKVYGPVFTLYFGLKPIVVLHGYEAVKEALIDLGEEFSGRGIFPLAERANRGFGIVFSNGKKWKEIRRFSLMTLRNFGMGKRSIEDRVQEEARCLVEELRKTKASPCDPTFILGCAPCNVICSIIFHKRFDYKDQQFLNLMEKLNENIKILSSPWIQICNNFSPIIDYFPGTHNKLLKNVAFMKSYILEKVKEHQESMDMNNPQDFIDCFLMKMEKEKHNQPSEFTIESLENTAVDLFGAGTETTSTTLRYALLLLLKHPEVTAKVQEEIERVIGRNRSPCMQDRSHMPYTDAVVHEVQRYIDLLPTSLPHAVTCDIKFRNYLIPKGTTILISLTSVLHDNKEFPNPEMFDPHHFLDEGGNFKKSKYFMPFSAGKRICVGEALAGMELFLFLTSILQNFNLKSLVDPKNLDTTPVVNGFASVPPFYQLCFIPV
Sequence of Cytochrome P450 3A4 (P08684 whole entry): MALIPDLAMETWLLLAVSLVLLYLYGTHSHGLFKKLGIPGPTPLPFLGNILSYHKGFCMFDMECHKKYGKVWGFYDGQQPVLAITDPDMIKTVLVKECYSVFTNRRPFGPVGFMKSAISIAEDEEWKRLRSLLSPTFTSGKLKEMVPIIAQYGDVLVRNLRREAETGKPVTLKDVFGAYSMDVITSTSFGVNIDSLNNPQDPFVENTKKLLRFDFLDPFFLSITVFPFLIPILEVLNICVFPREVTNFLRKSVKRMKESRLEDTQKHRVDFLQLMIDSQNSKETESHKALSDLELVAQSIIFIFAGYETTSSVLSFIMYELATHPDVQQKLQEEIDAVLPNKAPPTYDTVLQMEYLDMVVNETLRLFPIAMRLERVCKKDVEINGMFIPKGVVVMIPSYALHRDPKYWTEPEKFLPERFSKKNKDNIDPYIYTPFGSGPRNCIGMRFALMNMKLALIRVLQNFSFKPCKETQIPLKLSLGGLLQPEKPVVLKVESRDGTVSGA

Row | Structure (SMILES) | IC50 (Plasmodium falciparum [3]) | further results
1 | N=C1NC(c2ccccc2)(c2cccc(-c3cccnc3)c2)C(=O)N1C1CCCCC1 (racemic) | 750 nM | inhibition [1]: inactive; Ratio IC50 [2]: > 1000; Ratio IC50 [4]: 200; Ratio IC50 [5]: > 1000
2 | COc1ccc(C2(c3ccc(OC)cc3)NC(=N)N(C3CCNCC3)C2=O)cc1 | > 5000 nM | 
3 | COc1ccc(C2(c3cccc(-c4ccccn4)c3)NC(=N)N(C3CCCCC3)C2=O)cc1 (racemic) | 1810 nM | 
4 | COc1ccc(C2(c3ccccc3)NC(=N)N(C3CCCCC3)C2=O)cc1 (racemic) | 533 nM | 
5 | COc1ccc(C2(c3ccc(OC)cc3)NC(=N)N(C3CCN(C)CC3)C2=O)cc1 | 697 nM | 
6 | COc1cccc(C2(c3cccc(-c4ccncc4)c3)NC(=N)N(C3CCCCC3)C2=O)c1 (racemic) | 318 nM | 
7 | N=C1NC(c2ccc(OC(F)(F)F)cc2)(c2ccc(OC(F)(F)F)cc2)C(=O)N1C1CCCCC1 | 2200 nM | 
8 | CCOc1ccc(C2(c3ccc(OCC)cc3)NC(=N)N(C3CCCCC3)C2=O)cc1 | 466 nM | 
9 | CCN(CC)CCCC(C)Nc1ccnc2cc(Cl)ccc12 (stereo not given) [CHLOROQUINE] |  | inhibition in vivo at 4.5 mg/kg (Plasmodium chabaudi [6]): 100%
10 | COc1ccc(C2(c3ccc(OC)cc3)NC(=N)N(C3CCC3)C2=O)cc1 | 722 nM | 
11 | COc1ccc(C2(c3ccc(OC)cc3)NC(=N)N(CC3CCOCC3)C2=O)cc1 | 463 nM | inhibition (INH) (Cytochrome P450 2C9): Not Active; inhibition (INH) (Cytochrome P450 2C19): Not Active; concentration at 24 h [7]: 123 ng/mL; inhibition in vivo at 100 mg/kg (Plasmodium chabaudi [8]): 41%; Activity (HepG2): Toxic; inhibition (Plasmodium falciparum [9]): Active; inhibition (Plasmodium falciparum [10]): Active; inhibition (INH) (Cytochrome P450 1A2): Not Active; inhibition (INH) (Cytochrome P450 3A4): Active; concentration at 1 h [11]: 10400 ng/mL; inhibition (INH) (Cytochrome P450 2D6): Not Active; concentration at 6 h [12]: 3030 ng/mL
12 | CCC(CN1C(=N)NC(c2ccc(OC)cc2)(c2ccc(OC)cc2)C1=O)c1ccccc1 (stereo not given) | 244 nM | 
13 | COc1ccc(C2(c3ccc(OC)cc3)NC(=N)N(CCc3ccccc3)C2=O)cc1 | 2380 nM | 
14 | N=C1NC(c2ccccc2)(c2cccc(Oc3ccccc3)c2)C(=O)N1C1CCCCC1 (racemic) | 424 nM | 
15 | N=C1NC(c2cccc(-c3cccnc3)c2)(c2cccc(-c3cccnc3)c2)C(=O)N1C1CCCCC1 | 725 nM | 
16 | N=C1NC(c2ccccc2)(c2ccccc2)C(=O)N1C1CCCCC1 | 3850 nM | 
17 | COc1ccc(C2(c3ccc(OC)cc3)NC(=S)N(C3CCCCC3)C2=O)cc1 |  | inhibition [13]: inactive; inhibition (Plasmodium falciparum [3]): inactive
18 | COc1ccc(C2(c3cccc(-c4cccnc4)c3)NC(=N)N(C3CCCCC3)C2=O)cc1 (racemic) | 595 nM | 
19 | COc1cccc(C2(c3cccc(-c4cccnc4)c3)NC(=N)N(C3CCCCC3)C2=O)c1 (racemic) | 787 nM | 
20 | COc1cccc(C2(c3cccc(OC)c3)NC(=N)N(C3CCCCC3)C2=O)c1 | 768 nM | inhibition [1]: inactive
21 | COc1ccc(C2(c3ccc(OC)cc3)NC(=N)N(C3CCN(C(=O)OC(C)(C)C)CC3)C2=O)cc1 | 436 nM | 
22 | COc1ccc(C2(c3ccc(OC)cc3)NC(=N)N(C3CCCCCC3)C2=O)cc1 | 427 nM | 
